Calls of active or inactive are those of the source.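 The calls were made as follows, unless noted: active = GFP response above 150% of the DMSO level; inconclusive = fewer than 70 events counted for a yeast strain; inactive = the rest.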

A short description of experiment [1]: hit retest on RPL19A-GFP reporter strain – cell-based, S. cerevisiae, flow cytometry, cherry picks, mother/daughter gates, confirmation (AID 2270;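 active = GFP response below 50% of the DMSO control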). The note with it: 3 h, at 10 µM, stronger effect = lower value, 100 = same GFP as DMSO wells.
A short description of experiment [2]: yeast TOR pathway reporter LAP4-GFP change – cell-based, cherry picks, flow cytometry, mother/daughter gates, confirmation (AID 2271;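 active = GFP response above 150% of the DMSO control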;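 also: ratio of sample to DMSO plate mean so 100% equals DMSO level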). The note with it: S. cerevisiae LAP4-GFP strain, 3 h, at 10 µM, stronger effect = higher value, 100 means same as DMSO control. The method in brief: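 System: GFP-fusion yeast strain; Incubation: compound exposure 3 h at 30 °C, end-over-end rotation; Measured by: GFP by flow cytometry; Read-out: median GFP fluorescence as percent of plate-mean DMSO wells; Medium: synthetic complete (SC) yeast growth medium; Compound: single test-compound dose, 10 µM final; Benchmarks: DMSO-only negative wells, rapamycin 400 ng/mL positive wells.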

Experiment [3] in a line: TOR pathway reporter MEP2-GFP, retest of hits – S. cerevisiae, flow cytometry GFP, cherry picks, confirmation (AID 2272;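 active = GFP response above 150% of the DMSO control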;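 also: ratio of well signal to plate DMSO mean so 100% equals DMSO level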). The note with it: S. cerevisiae MEP2-GFP strain, 3 h, at 10 µM, stronger effect = higher value.
A short description of experiment [4]: yeast AGP1-GFP fluorescence change, single-dose – cell-based, flow cytometry, S. cerevisiae, cherry picks, confirmation (AID 2273).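 Also: median GFP channel fluorescence over the whole cell population gate.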 Conditions: S. cerevisiae AGP1-GFP strain, 3 h, at 10 µM.
Experiment [5] is described as follows: TOR pathway CIT2 reporter hit retest – S. cerevisiae, GFP fusion, cherry picks, mother/daughter gates, confirmation (AID 2274). Conditions: S. cerevisiae CIT2-GFP strain, flow cytometry, 3 h, at 10 µM, stronger effect = higher value.
Setting [6] is: measured here: daughter cell gate.
[7] abbreviates: measured here: mother cell gate.
The mark [8] stands for this setting: measured here: daughter cell gate response.
[9] abbreviates: measured here: mother cell gate response.

As to `COc1ccc(/C=C/C(=O)c2ccc(OC)cc2O)cc1`, the GFP response vs DMSO in experiment [1] is 99.9% (inactive); in experiment [1] (setting [6]) it was 100%; in experiment [1] (setting [7]), 99.3%; in experiment [3], 104% (inactive). The GFP response relative to DMSO in experiment [2] was 98.8% (inactive); in experiment [2] (setting [8]), 99.3%; in experiment [2] (setting [9]), 100%. The GFP response, % of DMSO in experiment [4] was 100% (inactive); in experiment [5], 102% (inactive); in experiment [5] (setting [6]) it was 102%; in experiment [5] (setting [7]) it was 100%.

Turning to `COc1cc(NC(=O)c2ccccc2F)ccc1NC(=O)c1cc2ccccc2o1`, the GFP response vs DMSO was 87.2% (inactive) in experiment [1], 90.2% in experiment [1] (setting [6]), 88.8% in experiment [1] (setting [7]) and 107% (inactive) in experiment [3]. Further, the GFP response relative to DMSO was 97% (inactive) in experiment [2], 97.5% in experiment [2] (setting [8]) and 97.3% in experiment [2] (setting [9]). Besides, the GFP response, % of DMSO is 101% (inactive) in experiment [4], 100% (inactive) in experiment [5], 97.4% in experiment [5] (setting [6]) and 98.1% in experiment [5] (setting [7]).

In the case of `CC(=O)Oc1c(C)cc(Cl)cc1C(=O)Nc1ccc([N+](=O)[O-])cc1Cl`, the GFP response vs DMSO was 97% (inactive) in experiment [1], 96% in experiment [1] (setting [6]), 98.2% in experiment [1] (setting [7]) and 101% (inactive) in experiment [3]. Moreover, the results for the GFP response relative to DMSO in experiment [2], in experiment [2] (setting [8]) and in experiment [2] (setting [9]) were 91.2% (inactive), 92% and 93%, respectively. In addition, the GFP response, % of DMSO in experiment [4] was 97.9% (inactive); in experiment [5], 90.9% (inactive); in experiment [5] (setting [6]) it was 93.7%; in experiment [5] (setting [7]) it was 89.8%.

Regarding `Cc1csc(Nc2ccccc2C(F)(F)F)n1`, the GFP response vs DMSO in experiment [1] is 96.2% (inactive); in experiment [1] (setting [6]), 94.2%; in experiment [1] (setting [7]), 95.9%; in experiment [3] it was 101% (inactive). Further, the GFP response relative to DMSO in experiment [2] is 105% (inactive); in experiment [2] (setting [8]), 104%; in experiment [2] (setting [9]), 108%. Also, the GFP response, % of DMSO in experiment [4] was 94.3% (inactive); in experiment [5] it was 97.2% (inactive); in experiment [5] (setting [6]) it was 97.6%; in experiment [5] (setting [7]), 94.9%.

Consider `CCc1ccc(-c2csc(NC(=O)COC(=O)CCc3nc4ccccc4s3)n2)cc1`, for which the GFP response vs DMSO was 105% (inactive) in experiment [1], 102% in experiment [1] (setting [6]), 106% in experiment [1] (setting [7]) and 103% (inactive) in experiment [3]. The figures for the GFP response relative to DMSO in experiment [2], in experiment [2] (setting [8]) and in experiment [2] (setting [9]) were 98.2% (inactive), 97.5% and 98.4%, respectively. In addition, the GFP response, % of DMSO is 103% (inactive) in experiment [4], 106% (inactive) in experiment [5], 101% in experiment [5] (setting [6]) and 105% in experiment [5] (setting [7]).

Regarding `CCCn1c(=O)c(C(=O)Nc2ccccc2C(=O)OC)c(O)c2ccccc21`, the GFP response vs DMSO in experiment [1] was 101% (inactive); in experiment [1] (setting [6]), 99%; in experiment [1] (setting [7]), 103%; in experiment [3], 97.8% (inactive). Moreover, the GFP response relative to DMSO in experiment [2] was 92.6% (inactive); in experiment [2] (setting [8]), 94.1%; in experiment [2] (setting [9]), 95.2%. Also, the GFP response, % of DMSO in experiment [4] was 103% (inactive); in experiment [5], 93.9% (inactive); in experiment [5] (setting [6]) it was 94.8%; in experiment [5] (setting [7]), 93.4%.

As to `C=CCn1cc(/C=C/c2cc[n+](C)cc2)c2ccccc21`, the GFP response vs DMSO is 102% (inactive) in experiment [1], 99.6% in experiment [1] (setting [6]), 103% in experiment [1] (setting [7]) and 120% (inactive) in experiment [3]. Also, the GFP response relative to DMSO was 108% (inactive) in experiment [2], 107% in experiment [2] (setting [8]) and 108% in experiment [2] (setting [9]). Moreover, the GFP response, % of DMSO in experiment [4] was 97.8% (inactive); in experiment [5], 125% (inactive); in experiment [5] (setting [6]), 119%; in experiment [5] (setting [7]) it was 127%.

Consider `CCCCn1c(=O)c(C(=O)OCC)c(O)c2ccccc21`, for which the GFP response vs DMSO in experiment [1] is 106% (inactive); in experiment [1] (setting [6]), 101%; in experiment [1] (setting [7]), 108%; in experiment [3], 99% (inactive). The values for the GFP response relative to DMSO in experiment [2], in experiment [2] (setting [8]) and in experiment [2] (setting [9]) were 105% (inactive), 102% and 108%, respectively. Besides, the GFP response, % of DMSO in experiment [4] was 97.5% (inactive); in experiment [5], 94.4% (inactive); in experiment [5] (setting [6]), 90.2%; in experiment [5] (setting [7]), 94.4%.

In the case of `O=C(/C=C/c1ccc(F)cc1)c1ccccc1Br`, the GFP response vs DMSO in experiment [1] is 98% (inactive); in experiment [1] (setting [6]) it was 98.1%; in experiment [1] (setting [7]), 98.3%; in experiment [3], 103% (inactive). The GFP response relative to DMSO is 112% (inactive) in experiment [2], 112% in experiment [2] (setting [8]) and 116% in experiment [2] (setting [9]). The GFP response, % of DMSO in experiment [4] is 98.1% (inactive); in experiment [5], 93.4% (inactive); in experiment [5] (setting [6]) it was 93.7%; in experiment [5] (setting [7]), 89.8%.

Take `Cc1ccc(NC(=O)ON=C2CCCC2)cc1`: the GFP response vs DMSO in experiment [1] was 101% (inactive); in experiment [1] (setting [6]), 104%; in experiment [1] (setting [7]), 93.5%; in experiment [3], 109% (inactive). Also, the GFP response relative to DMSO in experiment [2] was 122% (inactive); in experiment [2] (setting [8]) it was 115%; in experiment [2] (setting [9]), 121%. Also, the GFP response, % of DMSO was 68.9% (inactive) in experiment [4], 167% (active) in experiment [5], 150% in experiment [5] (setting [6]) and 167% in experiment [5] (setting [7]).

In the case of `CC1(C)CCN2CCC(C)(C)c3c(O)ccc1c32`, the GFP response vs DMSO is 105% (inactive) in experiment [1], 105% in experiment [1] (setting [6]), 107% in experiment [1] (setting [7]) and 139% (inactive) in experiment [3]. The figures for the GFP response relative to DMSO in experiment [2], in experiment [2] (setting [8]) and in experiment [2] (setting [9]) were 115% (inactive), 123% and 115%, respectively. Besides, the GFP response, % of DMSO in experiment [4] was 101% (inactive); in experiment [5] it was 121% (inactive); in experiment [5] (setting [6]) it was 123%; in experiment [5] (setting [7]), 119%.

Turning to `COc1ccc(N2C(=O)C(Cl)=C(Nc3ccccc3O)C2=O)cc1`, the GFP response vs DMSO was 99.6% (inactive) in experiment [1], 98.8% in experiment [1] (setting [6]), 100% in experiment [1] (setting [7]) and 112% (inactive) in experiment [3]. Besides, the GFP response relative to DMSO in experiment [2] is 102% (inactive); in experiment [2] (setting [8]) it was 101%; in experiment [2] (setting [9]), 103%. The GFP response, % of DMSO was 98.8% (inactive) in experiment [4], 100% (inactive) in experiment [5], 95.6% in experiment [5] (setting [6]) and 99.3% in experiment [5] (setting [7]).

For `N#Cc1cc(Sc2ccccn2)c([N+](=O)[O-])cc1C#N`, the GFP response vs DMSO is 107% (inactive) in experiment [1], 110% in experiment [1] (setting [6]), 106% in experiment [1] (setting [7]) and 143% (inactive) in experiment [3]. The GFP response relative to DMSO in experiment [2] was 121% (inactive); in experiment [2] (setting [8]), 123%; in experiment [2] (setting [9]) it was 118%. For the same compound, the GFP response, % of DMSO in experiment [4] is 106% (inactive); in experiment [5], 123% (inactive); in experiment [5] (setting [6]), 125%; in experiment [5] (setting [7]), 120%.

In the case of `Cc1ccn2c(NC3CCCCC3)c(-c3cccc(-c4cccc(Cl)c4)c3)nc2c1`, the GFP response vs DMSO in experiment [1] was 95% (inactive); in experiment [1] (setting [6]) it was 92.1%; in experiment [1] (setting [7]), 95.8%; in experiment [3], 108% (inactive). Further, the GFP response relative to DMSO in experiment [2] was 110% (inactive); in experiment [2] (setting [8]), 102%; in experiment [2] (setting [9]), 112%. In addition, the GFP response, % of DMSO in experiment [4] is 92.5% (inactive); in experiment [5], 93.5% (inactive); in experiment [5] (setting [6]), 98.3%; in experiment [5] (setting [7]) it was 88.6%.

These data come from PubChem BioAssay.
